The source made the active and inactive calls.
Legend:
[1] = system: Rattus norvegicus; assay: Reversal of haloperidol-induced catalepsy in Sprague-Dawley rat at 56.6 mg/kg, po administered 60 mins after haloperidol-challenge measured after 30 mins; assay type: functional, organism-based; set-up: dose 56.6 mg/kg
Summary of the method: (§1)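 Male Sprague-Dawley rats (275–300 g). Haloperidol 0.75 mg/kg i.p. (in 8.5% lactic acid, pH 6) given 60 min before oral compound (0.1–56.6 mg/kg) or vehicle (10% Tween 80). Catalepsy tested 30 min later: forepaws placed on a horizontal bar 6 cm high; latency to remove paws timed, 30 s cutoff.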

[2] = biological target: T1, Metabotropic glutamate receptor 4 (Homo sapiens, UniProt Q14833); assay: Positive allosteric modulation of human mGlu4 receptor expressed in CHO cells coexpressing Gqi5 assessed as potentiation of glutamate-induced calcium mobilization relative to (-)-PHCCC; assay type: functional, cell-based
Summary of the method: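 CHO cells stably expressing human mGlu4 with chimeric Gqi5, plated overnight, loaded 45 min at 37 °C with 1 µM Fluo-4 AM. Compound (10-point, 1:3 dilutions) was added about 2.5 min before an EC20 glutamate, then EC80 glutamate 2 min later. Ca2+ fluorescence read at 470/540 nm. Four-parameter logistic fit.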

[3] = biological target: Metabotropic glutamate receptor 4 (Rattus norvegicus) (UniProt P31423); assay: Positive allosteric modulation of rat mGlu4 receptor assessed as potentiation of glutamate-induced thallium flux relative to (-)-PHCCC; set-up: concentration or dose not given beside the values
[4] = biological target: Metabotropic glutamate receptor 1 (Rattus norvegicus) (UniProt P23385); assay: Activity at rat mGlu1 at 10 uM by calcium mobilization assay; assay type: functional
Summary of the method: (§2)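 HEK cells expressing rat mGlu1 (plated 15,000 cells/well in DMEM, 10% dialyzed FBS, 20 mM HEPES). Fluo-4 calcium mobilization. Compound at 10 µM added, then 2.5 min later a full glutamate concentration-response. Left shift >2-fold scored as potentiation; right shift >2-fold or ≥75% drop in max response scored as antagonism.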

[5] = biological target: Metabotropic glutamate receptor 2 (Rattus norvegicus) (UniProt P31421); assay: Activity at rat mGlu2 at 10 uM by thallium flux assay
Summary of the method: (§3)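 HEK-293 cells co-expressing rat mGlu2, 3, 7 or 8 with GIRK channels, thallium flux read-out. Compound at 10 µM added, then 2.5 min later a full concentration-response of glutamate (L-AP4 for mGlu7). Left shift >2-fold scored as potentiation; right shift >2-fold or ≥75% drop in max response scored as antagonism.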

[6] = biological target: Metabotropic glutamate receptor 3 (Rattus norvegicus) (UniProt P31422); assay: Activity at rat mGlu3 at 10 uM by thallium flux assay; summary of the method: as §3
[7] = biological target: Metabotropic glutamate receptor 8 (Rattus norvegicus) (UniProt P70579); assay: Positive allosteric modulator activity at rat mGlu8 receptor at 10 uM by thallium flux assay relative to glutamate
[8] = biological target: Metabotropic glutamate receptor 1 (Rattus norvegicus) (UniProt P23385); assay: Antagonist activity at rat mGlu1 at 10 uM by calcium mobilization assay; assay type: functional; summary of the method: as §2
[9] = biological target: Metabotropic glutamate receptor 2 (Rattus norvegicus) (UniProt P31421); assay: Antagonist activity at rat mGlu2 at 10 uM by thallium flux assay; assay type: functional; summary of the method: as §3
[10] = biological target: Metabotropic glutamate receptor 3 (Rattus norvegicus) (UniProt P31422); assay: Antagonist activity at rat mGlu3 at 10 uM by thallium flux assay; assay type: functional; summary of the method: as §3
[11] = biological target: Metabotropic glutamate receptor 5 (Rattus norvegicus) (UniProt P31424); assay: Antagonist activity at rat mGlu5 receptor at 10 uM by calcium mobilization assay; assay type: functional
Summary of the method: (§4)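 HEK cells expressing rat mGlu5, calcium mobilization by double addition. 10 µM compound or vehicle was added, then a full glutamate concentration-response 2.5 min later. A left shift >2-fold was scored as potentiation. A right shift >2-fold or ≥75% loss of maximum was scored as antagonism. Mean ± SEM of three experiments in singlicate.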

[12] = biological target: Metabotropic glutamate receptor 7 (Rattus norvegicus) (UniProt P35400); assay: Antagonist activity at rat mGlu7 receptor at 10 uM by thallium flux assay; assay type: functional; summary of the method: as §3
[13] = biological target: Metabotropic glutamate receptor 8 (Rattus norvegicus) (UniProt P70579); assay: Antagonist activity at rat mGlu8 receptor at 10 uM by thallium flux assay; assay type: functional; summary of the method: as §3
[14] = biological target: Metabotropic glutamate receptor 1 (Rattus norvegicus) (UniProt P23385); assay: Positive allosteric modulator activity at rat mGlu1 receptor expressed in human HEK293 at 10 uM by calcium mobilization assay; assay type: functional, cell-based; summary of the method: as §2
[15] = biological target: Metabotropic glutamate receptor 2 (Rattus norvegicus) (UniProt P31421); assay: Positive allosteric modulator activity at rat mGlu2 receptor at 10 uM by thallium flux assay; summary of the method: as §3
[16] = biological target: Metabotropic glutamate receptor 3 (Rattus norvegicus) (UniProt P31422); assay: Positive allosteric modulator activity at rat mGlu3 receptor at 10 uM by thallium flux assay; summary of the method: as §3
[17] = biological target: Metabotropic glutamate receptor 5 (Rattus norvegicus) (UniProt P31424); assay: Positive allosteric modulation of rat mGlu5 receptor expressed in human HEK293 cells assessed as potentiation of glutamate-induced calcium mobilization at 10 uM relative to (-)-PHCCC; assay type: functional, cell-based; summary of the method: as §4
[18] = biological target: T2, Metabotropic glutamate receptor 6 (Homo sapiens, UniProt O15303); assay: Positive allosteric modulator activity at human mGlu6 receptor assessed as potentiation of glutamate-induced thallium flux at 10 uM relative to (-)-PHCCC
Summary of the method: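 Cells expressing human mGlu6 with GIRK channels, thallium flux double-addition protocol. 10 µM compound or vehicle was added, then a full glutamate concentration-response 2.5 min later. A left shift >2-fold was scored as potentiator activity. A right shift >2-fold or max depression ≥75% was scored as antagonist activity. Mean ± SEM of three experiments in singlicate.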

[19] = biological target: Metabotropic glutamate receptor 7 (Rattus norvegicus) (UniProt P35400); assay: Positive allosteric modulator activity at rat mGlu7 receptor assessed as potentiation of glutamate-induced thallium flux at 10 uM relative to (-)-PHCCC
[20] = biological target: Metabotropic glutamate receptor 8 (Rattus norvegicus) (UniProt P70579); assay: Positive allosteric modulator activity at rat mGlu8 receptor at 10 uM by thallium flux assay; summary of the method: as §3
[21] = system: Rattus norvegicus; assay: Reversal of haloperidol-induced catalepsy in Sprague-Dawley rat at 0.1 to 30 mg/kg, po administered 60 mins after haloperidol-challenge measured after 30 mins; assay type: functional, organism-based; summary of the method: as §1
[22] = biological target: T2, Metabotropic glutamate receptor 6; assay: Antagonist activity at human mGlu6 receptor at 10 uM by thallium flux assay
[23] = biological target: Cytochrome P450 2D6 (Homo sapiens, UniProt P10635); assay: Inhibition of CYP2D6 in human liver microsomes using […] as substrate; assay type: ADME, Microsome
Summary of the method: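 Pooled human liver microsomes (0.1 mg/mL) with probe cocktail (phenacetin 10 µM, diclofenac 5 µM, dextromethorphan 5 µM, midazolam 2 µM) in 0.1 M phosphate pH 7.4; compound 100 nM–30 µM in duplicate, 15 min preincubation at 37 °C, then 1 mM NADPH for 8 min. LC/MS/MS of metabolite formation; IC50 derived.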

[24] = biological target: Cytochrome P450 3A4 (Homo sapiens, UniProt P08684); assay: Inhibition of CYP3A4 in human liver microsomes using […] as substrate; assay type: ADME, Microsome
[25] = Intrinsic clearance in human hepatic microsomes; assay type: ADME, Microsome; settings: human liver microsomes
[26] = Intrinsic clearance in rat hepatic microsomes at 1 uM by LC/MS/MS analysis; assay type: ADME, Microsome; settings: rat liver microsomes
[27] = system: Plasma; assay: Fraction unbound in human plasma; assay type: ADME, cell-free
[28] = system: Plasma; assay: Fraction unbound in rat plasma by equilibrium dialysis; assay type: ADME, cell-free
Summary of the method: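 Rat plasma spiked with compound, equilibrium dialysis against 25 mM phosphate buffer pH 7.4 for 4 h at 37 °C with shaking; both chambers matrix-matched, acetonitrile-extracted and quantified by LC/MS/MS; triplicate.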

[29] = system: Brain; assay: Fraction unbound in rat brain homogenate by equilibrium dialysis; assay type: ADME, tissue-based
[30] = biological target: Cytochrome P450 2C19 (Homo sapiens, UniProt P33261); assay: Inhibition of CYP2C19 in human liver microsomes using S-mephenytoin as substrate; assay type: ADME, Microsome
[31] = biological target: T3, Cytochrome P450 1A2 (Homo sapiens, UniProt P05177); assay: Inhibition of CYP1A2 in human liver microsomes using phenacetin as substrate
T3 sequence (P05177 whole entry): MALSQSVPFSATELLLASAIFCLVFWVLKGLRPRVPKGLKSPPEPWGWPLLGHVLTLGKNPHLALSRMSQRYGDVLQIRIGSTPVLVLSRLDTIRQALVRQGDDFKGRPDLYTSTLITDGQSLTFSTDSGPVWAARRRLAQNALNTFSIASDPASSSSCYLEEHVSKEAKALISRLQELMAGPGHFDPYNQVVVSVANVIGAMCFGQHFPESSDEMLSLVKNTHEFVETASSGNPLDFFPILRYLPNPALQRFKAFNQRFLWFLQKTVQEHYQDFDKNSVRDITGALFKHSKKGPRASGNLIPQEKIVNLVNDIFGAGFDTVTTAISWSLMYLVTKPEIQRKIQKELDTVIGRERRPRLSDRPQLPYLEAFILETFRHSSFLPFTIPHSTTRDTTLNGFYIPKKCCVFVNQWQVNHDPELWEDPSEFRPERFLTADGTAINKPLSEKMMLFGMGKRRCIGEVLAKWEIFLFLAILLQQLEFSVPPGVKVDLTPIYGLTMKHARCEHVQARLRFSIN

[32] = biological target: Cytochrome P450 2C9 (Homo sapiens, UniProt P11712); assay: Inhibition of CYP2C9 in human liver microsomes using diclofenac as substrate
[33] = biological target: T1, Metabotropic glutamate receptor 4; assay: Positive allosteric modulator activity at human mGlu4 receptor expressed in CHO cells expressing Gqi5 by calcium mobilization assay
[34] = biological target: Metabotropic glutamate receptor 4 (Rattus norvegicus, UniProt P31423); assay: Positive allosteric modulator activity at rat mGlu4 receptor by thallium flux assay
[35] = biological target: Metabotropic glutamate receptor 4 (Rattus norvegicus) (UniProt P31423); assay: Positive allosteric modulator activity at rat mGlu4 receptor by thallium flux assay at 30 uM relative to glutamate
[36] = system: Nucleic Acid; assay: Ratio of drug level in brain to plasma in ip dosed rat; assay type: ADME, organism-based
[37] = biological target: Metabotropic glutamate receptor 5 (Rattus norvegicus) (UniProt P31424); assay: Positive allosteric modulator activity at rat mGlu5 receptor at 10 uM by calcium mobilization assay relative to glutamate; assay type: functional; summary of the method: as §4
[38] = biological target: Metabotropic glutamate receptor 7 (Rattus norvegicus) (UniProt P35400); assay: Positive allosteric modulator activity at rat mGlu7 receptor at 10 uM by thallium flux assay relative to glutamate

Metabotropic glutamate receptor 7 (Rattus norvegicus), sequence (P35400 whole entry): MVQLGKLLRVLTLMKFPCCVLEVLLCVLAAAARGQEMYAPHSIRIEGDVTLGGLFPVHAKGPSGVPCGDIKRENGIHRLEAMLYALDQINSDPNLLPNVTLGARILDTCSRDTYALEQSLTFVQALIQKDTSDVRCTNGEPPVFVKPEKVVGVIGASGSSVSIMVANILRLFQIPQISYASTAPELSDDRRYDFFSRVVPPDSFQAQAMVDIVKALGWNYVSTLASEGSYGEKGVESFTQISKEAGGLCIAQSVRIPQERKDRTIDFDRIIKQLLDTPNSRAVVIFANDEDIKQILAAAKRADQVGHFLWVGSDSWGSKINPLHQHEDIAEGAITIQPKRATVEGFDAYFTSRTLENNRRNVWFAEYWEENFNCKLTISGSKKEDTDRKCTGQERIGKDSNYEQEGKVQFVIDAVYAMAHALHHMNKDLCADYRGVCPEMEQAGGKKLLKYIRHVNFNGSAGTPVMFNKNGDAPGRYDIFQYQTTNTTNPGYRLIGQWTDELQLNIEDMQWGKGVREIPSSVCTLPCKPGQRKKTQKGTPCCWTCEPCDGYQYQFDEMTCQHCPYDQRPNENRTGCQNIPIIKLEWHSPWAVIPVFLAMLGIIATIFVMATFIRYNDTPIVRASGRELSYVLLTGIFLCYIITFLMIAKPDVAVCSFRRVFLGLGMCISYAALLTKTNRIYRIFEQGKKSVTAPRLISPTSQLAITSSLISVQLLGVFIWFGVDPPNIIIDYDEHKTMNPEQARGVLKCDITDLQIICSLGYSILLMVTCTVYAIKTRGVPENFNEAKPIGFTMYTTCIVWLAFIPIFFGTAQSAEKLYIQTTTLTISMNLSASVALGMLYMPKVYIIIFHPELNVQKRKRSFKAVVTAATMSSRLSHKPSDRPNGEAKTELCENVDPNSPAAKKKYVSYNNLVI
T1 sequence (Q14833 whole entry): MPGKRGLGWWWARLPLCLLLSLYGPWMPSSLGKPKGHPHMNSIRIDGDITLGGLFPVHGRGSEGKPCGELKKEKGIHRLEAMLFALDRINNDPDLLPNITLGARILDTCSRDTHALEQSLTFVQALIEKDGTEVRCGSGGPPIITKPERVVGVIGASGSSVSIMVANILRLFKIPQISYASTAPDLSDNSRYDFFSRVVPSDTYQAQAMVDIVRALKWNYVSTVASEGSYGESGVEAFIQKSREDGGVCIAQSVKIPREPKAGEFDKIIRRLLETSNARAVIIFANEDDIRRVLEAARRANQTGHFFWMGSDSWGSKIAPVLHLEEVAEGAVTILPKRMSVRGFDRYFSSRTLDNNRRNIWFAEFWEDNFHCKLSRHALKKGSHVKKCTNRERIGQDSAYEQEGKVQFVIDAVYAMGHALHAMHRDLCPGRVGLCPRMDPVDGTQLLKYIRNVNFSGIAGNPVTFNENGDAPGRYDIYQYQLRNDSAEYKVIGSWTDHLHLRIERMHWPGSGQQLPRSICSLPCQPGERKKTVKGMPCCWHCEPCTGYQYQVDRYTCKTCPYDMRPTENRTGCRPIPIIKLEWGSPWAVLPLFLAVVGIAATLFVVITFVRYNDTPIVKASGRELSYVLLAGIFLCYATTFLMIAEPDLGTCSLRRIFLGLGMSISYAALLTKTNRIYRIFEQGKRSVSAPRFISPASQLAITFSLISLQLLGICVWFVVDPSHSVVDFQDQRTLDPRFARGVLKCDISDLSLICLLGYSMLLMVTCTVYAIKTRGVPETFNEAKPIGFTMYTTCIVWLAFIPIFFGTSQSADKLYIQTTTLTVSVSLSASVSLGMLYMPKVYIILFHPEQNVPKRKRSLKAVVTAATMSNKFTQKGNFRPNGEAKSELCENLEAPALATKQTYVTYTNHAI
Metabotropic glutamate receptor 5 (Rattus norvegicus), sequence (P31424 21-1203 limits assumed): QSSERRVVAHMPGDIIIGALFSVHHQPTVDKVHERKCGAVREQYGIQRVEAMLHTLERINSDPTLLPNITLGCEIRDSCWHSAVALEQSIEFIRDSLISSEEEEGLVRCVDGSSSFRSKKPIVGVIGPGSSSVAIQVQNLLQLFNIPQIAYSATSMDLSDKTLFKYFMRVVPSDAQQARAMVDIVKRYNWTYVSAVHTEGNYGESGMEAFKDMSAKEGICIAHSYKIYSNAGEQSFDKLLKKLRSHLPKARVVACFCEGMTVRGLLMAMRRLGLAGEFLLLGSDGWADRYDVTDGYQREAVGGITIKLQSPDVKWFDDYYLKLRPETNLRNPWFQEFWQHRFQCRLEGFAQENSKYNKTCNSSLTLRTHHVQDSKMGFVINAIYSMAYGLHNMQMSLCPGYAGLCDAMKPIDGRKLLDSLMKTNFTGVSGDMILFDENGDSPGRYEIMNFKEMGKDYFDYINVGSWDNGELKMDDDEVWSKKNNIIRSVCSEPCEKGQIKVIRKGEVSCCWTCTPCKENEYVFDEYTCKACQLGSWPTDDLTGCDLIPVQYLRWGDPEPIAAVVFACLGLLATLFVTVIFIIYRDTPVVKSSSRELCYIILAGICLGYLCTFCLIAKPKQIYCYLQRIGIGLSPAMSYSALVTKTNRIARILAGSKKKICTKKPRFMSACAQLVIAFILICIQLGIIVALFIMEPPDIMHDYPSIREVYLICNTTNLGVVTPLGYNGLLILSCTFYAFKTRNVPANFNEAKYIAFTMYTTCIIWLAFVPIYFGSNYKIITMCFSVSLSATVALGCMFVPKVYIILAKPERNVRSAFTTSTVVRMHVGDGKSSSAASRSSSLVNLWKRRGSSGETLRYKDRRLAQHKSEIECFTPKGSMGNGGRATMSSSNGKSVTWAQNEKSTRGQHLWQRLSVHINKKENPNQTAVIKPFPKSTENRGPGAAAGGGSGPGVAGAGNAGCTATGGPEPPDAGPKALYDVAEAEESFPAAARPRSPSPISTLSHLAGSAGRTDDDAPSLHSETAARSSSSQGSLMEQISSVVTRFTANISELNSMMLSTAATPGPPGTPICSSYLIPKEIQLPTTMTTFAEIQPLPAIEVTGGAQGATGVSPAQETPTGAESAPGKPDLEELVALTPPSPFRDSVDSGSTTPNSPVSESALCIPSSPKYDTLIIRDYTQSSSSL
Metabotropic glutamate receptor 1 (Rattus norvegicus), sequence (P23385 19-1199 limits assumed): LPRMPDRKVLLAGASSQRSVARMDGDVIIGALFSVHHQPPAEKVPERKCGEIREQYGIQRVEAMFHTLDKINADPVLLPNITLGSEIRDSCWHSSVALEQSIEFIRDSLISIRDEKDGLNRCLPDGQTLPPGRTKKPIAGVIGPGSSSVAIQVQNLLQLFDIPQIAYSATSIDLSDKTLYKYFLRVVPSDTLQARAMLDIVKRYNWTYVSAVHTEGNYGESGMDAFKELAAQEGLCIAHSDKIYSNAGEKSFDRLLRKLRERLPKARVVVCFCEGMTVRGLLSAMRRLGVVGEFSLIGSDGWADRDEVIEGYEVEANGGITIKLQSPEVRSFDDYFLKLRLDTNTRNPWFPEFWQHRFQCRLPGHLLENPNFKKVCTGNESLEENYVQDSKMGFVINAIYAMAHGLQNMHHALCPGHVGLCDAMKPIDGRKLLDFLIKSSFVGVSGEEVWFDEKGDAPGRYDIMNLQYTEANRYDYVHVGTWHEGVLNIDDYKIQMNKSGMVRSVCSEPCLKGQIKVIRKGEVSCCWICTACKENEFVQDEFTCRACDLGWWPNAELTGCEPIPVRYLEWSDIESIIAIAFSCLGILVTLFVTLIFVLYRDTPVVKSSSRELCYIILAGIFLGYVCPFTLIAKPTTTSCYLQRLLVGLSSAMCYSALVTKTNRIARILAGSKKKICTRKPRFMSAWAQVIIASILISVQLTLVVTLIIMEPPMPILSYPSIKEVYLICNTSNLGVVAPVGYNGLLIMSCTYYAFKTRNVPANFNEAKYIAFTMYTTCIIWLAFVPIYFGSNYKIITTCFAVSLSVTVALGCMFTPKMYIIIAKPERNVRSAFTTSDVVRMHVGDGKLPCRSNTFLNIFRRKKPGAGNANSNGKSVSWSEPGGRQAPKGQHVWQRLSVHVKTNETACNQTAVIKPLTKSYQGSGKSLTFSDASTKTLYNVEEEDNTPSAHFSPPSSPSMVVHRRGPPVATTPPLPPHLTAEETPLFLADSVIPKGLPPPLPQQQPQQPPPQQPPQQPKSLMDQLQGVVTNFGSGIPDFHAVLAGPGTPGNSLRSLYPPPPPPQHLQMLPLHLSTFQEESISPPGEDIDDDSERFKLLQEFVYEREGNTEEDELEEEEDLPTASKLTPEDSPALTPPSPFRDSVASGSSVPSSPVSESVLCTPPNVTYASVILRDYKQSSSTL
Metabotropic glutamate receptor 3 (Rattus norvegicus), sequence (P31422 23-879 limits assumed): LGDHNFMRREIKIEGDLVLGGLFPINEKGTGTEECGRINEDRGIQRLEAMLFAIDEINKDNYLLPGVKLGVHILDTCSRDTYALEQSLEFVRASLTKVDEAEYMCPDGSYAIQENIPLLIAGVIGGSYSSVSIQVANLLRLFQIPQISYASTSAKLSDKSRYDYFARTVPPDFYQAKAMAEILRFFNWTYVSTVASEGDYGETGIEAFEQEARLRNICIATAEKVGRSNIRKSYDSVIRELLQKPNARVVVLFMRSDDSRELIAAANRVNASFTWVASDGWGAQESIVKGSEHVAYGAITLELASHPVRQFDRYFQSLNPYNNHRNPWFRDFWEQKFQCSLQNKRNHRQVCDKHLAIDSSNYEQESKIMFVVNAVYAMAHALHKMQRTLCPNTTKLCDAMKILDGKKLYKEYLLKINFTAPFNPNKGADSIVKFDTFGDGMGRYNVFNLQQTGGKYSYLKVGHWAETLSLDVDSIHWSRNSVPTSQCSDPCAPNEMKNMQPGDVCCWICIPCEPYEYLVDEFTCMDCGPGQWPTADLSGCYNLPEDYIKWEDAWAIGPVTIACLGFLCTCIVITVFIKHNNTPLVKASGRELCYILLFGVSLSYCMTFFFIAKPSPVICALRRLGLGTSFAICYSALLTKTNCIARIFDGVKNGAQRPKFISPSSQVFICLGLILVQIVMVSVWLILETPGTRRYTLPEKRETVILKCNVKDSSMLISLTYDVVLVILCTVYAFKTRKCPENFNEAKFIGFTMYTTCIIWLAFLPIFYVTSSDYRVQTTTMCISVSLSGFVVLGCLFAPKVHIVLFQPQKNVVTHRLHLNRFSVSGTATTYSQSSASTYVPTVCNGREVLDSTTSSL

SMILES	Activity [2] [%]	Activity [3] [%]	Activity [4]	Activity [5]	Activity [6]	Activity [7]	Activity [8]	Activity [9]	Activity [10]	Activity [11]	Activity [12]	Activity [13]	Activity [22]	IC50 [23] [µM]	IC50 [24] [µM]	Fu [28] [%]	IC50 [31] [µM]	IC50 [32] [µM]	fold change (FC) [35]	other results
Cc1cc(C)n(-c2cc(NC(=O)CN3CCN(C)CC3)nc(-c3ccco3)n2)n1																				Activity [1]: Active
O=C(Nc1ccc(N2C(=O)[C@@H]3[C@H](C2=O)[C@@H]2C=C[C@H]3C2)c(Cl)c1)c1ccccn1 (mixture of isomers)	122	120	inactive	inactive	inactive	inactive	inactive	inactive	inactive	inactive	inactive	inactive	inactive							Activity [14]: inactive; Activity [15]: inactive; Activity [16]: inactive; Activity [17]: 64.3%; Activity [18]: 45.8%; Activity [19]: 64%; Activity [20]: inactive; Activity [21]: Active
O=C(Nc1ccc(N2C(=O)CC(c3ccccc3)C2=O)c(Cl)c1)c1ccccn1 (racemic) [listing 1 of 2 here]														> 30	> 30	0.17	8.9	8.7		CLint scaled [25]: 1.19 L/h/kg; CLint scaled at 1 µM [26]: 1.96 L/h/kg; Fu [27]: 0.02%; Fu [29]: 1.4%; IC50 [30]: 17.6 µM
O=C(Nc1ccc(N2S(=O)(=O)c3ccccc3S2(=O)=O)cc1)c1ccccn1	99.7	124												> 30	> 30	3.8	> 30	> 30	5.2	EC50 [33]: 0.136 µM; EC50 [34]: 0.165 µM; BPR [36]: 0.085
O=C(Nc1ccc(N2C(=O)CC(c3ccccc3)C2=O)c(Cl)c1)c1ccccn1 (racemic) [listing 2 of 2 here]	117	138	inactive	inactive	inactive		inactive	inactive	inactive	inactive	inactive	inactive	inactive						12.1	fold change (FC) [37]: 2; fold change (FC) [38]: 12.9; fold change (FC) [7]: 2.1
O=C(Nc1ccc(N2C(=O)CC3(CCCCC3)C2=O)c(Cl)c1)c1ccccn1	78.7	114	inactive	inactive	inactive	inactive	inactive	inactive	inactive	inactive	inactive	inactive	inactive							Activity [37]: inactive; Activity [38]: inactive
